Measurements taken from PMC4636733 (The Biochemical journal, 2012).

Experiments:
[1] = test system: NC(=O)c1ccc[n+]([C@@H]2O[C@H](COP(=O)([O-])OP(=O)(O)OC[C@H]3O[C@@H](n4cnc5c(N)ncnc54)[C@H](O)[C@@H]3O)[C@@H](O)[C@H]2O)c1; test: cells, lysate or membranes named; conditions: pH 8.0
[2] = molecular target: PbIMPDH-B (IMPDH-B from P. brevicompactum) (Penicillium brevicompactum, UniProt F1DBB2); test: biochemical
[3] = test system: AnImdA, PcIMPDH-A and PcIMPDH-B; test: MPA inhibition of the MPA-sensitive fungal IMPDHs; type: biochemical; conditions: range over AnImdA
[4] = cited from earlier work
[5] = test system: Imd2; conditions: Imd2 from Saccharomyces cerevisiae; cited from earlier work
[6] = molecular target: PbIMPDH-B Phe411 substituted with Tyr (Penicillium brevicompactum, UniProt F1DBB2, F415Y); test: MPA inhibition of PbIMPDH-B variant 411*; type: biochemical
Chain of PbIMPDH-B Phe411 substituted with Tyr (F1DBB2 whole entry F415Y): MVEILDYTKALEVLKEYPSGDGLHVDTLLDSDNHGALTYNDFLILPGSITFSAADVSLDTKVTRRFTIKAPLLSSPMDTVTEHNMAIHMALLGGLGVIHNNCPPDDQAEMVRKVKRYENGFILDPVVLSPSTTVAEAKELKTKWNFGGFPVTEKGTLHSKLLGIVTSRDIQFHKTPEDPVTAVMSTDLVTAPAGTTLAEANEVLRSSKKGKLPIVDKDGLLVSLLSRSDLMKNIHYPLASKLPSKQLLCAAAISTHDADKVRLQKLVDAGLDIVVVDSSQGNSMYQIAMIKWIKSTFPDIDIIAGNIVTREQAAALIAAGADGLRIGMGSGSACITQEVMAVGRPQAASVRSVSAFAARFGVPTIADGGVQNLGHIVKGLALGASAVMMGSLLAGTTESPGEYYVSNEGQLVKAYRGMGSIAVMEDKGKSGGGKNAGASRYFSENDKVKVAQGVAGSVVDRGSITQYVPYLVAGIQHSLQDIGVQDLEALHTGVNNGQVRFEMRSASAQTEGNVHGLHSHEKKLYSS

[7] = test system: E. coli ΔguaB expressing PbIMPDH-B; test: Bacterial complementation assay with MPA; type: cell-based; conditions: 100 μM MPA, no guanosine
Outline: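 E. coli BL21(DE3) ΔguaB host (no endogenous IMPDH) carrying N-terminal His6-tagged fungal IMPDH on a pET28-derived vector. Overnight LB cultures with 25 μg/ml kanamycin; 1:20 serial dilutions spotted on M9 minimal medium with 0.5% casamino acids, 100 μg/ml L-tryptophan, 0.1% thiamin, kanamycin, 66 μM IPTG, ± 100 μM MPA; guanosine plates get 50 μg/ml. Incubated overnight at 37°C, then at room temperature; growth scored.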

[8] = molecular target: AnImdA Tyr411 substituted with Phe (Aspergillus nidulans, UniProt C8V6R6, Y186F); test: MPA inhibition of AnImdA variant 411*; type: biochemical
[9] = test system: Imd3; conditions: Imd3 from Saccharomyces cerevisiae; cited from earlier work
[10] = molecular target: PbIMPDH-A Tyr411 substituted with Phe (Penicillium brevicompactum, UniProt A0A9W9QLZ9, Y425F); test: MPA inhibition of PbIMPDH-A variant 411*; type: biochemical; conditions: read-out: IC50, 411*, PbIMPDH-A Tyr411 to Phe
[11] = molecular target: PbIMPDH-A (IMPDH-A from Penicillium brevicompactum) (Penicillium brevicompactum, UniProt A0A9W9QLZ9); test: IMPDH enzyme assay; type: biochemical
[12] = molecular target: PcIMPDH-B (IMPDH-B from P. chrysogenum) (Penicillium chrysogenum, UniProt B6H451); test: biochemical
[13] = molecular target: PcIMPDH-A (IMPDH-A from Penicillium chrysogenum) (Penicillium chrysogenum, UniProt B6HC24); test: biochemical
[14] = molecular target: AnImdA (IMPDH from Aspergillus nidulans) (Aspergillus nidulans, UniProt C8V6R6); test: biochemical
[15] = test system: P. chrysogenum; test: Spot assay to determine sensitivity towards MPA; type: cell-based, Penicillium chrysogenum; conditions: CYA plates with 200 μg/ml MPA (method) / 6.2 μM MPA (legend of Figure 2A), 25°C
Outline: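 Strain IBT5857 spores harvested into sterile water. 10-fold serial dilutions spotted onto CYA with or without MPA, most concentrated spot ~10⁶ spores. MPA stock was 25 mg/ml in methanol, and every plate held 0.8% (v/v) methanol. Stock and plates were made just before spotting to avoid MPA degradation. Grown at 25°C; growth of dilution series scored.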

Chain of PbIMPDH-B (IMPDH-B from P. brevicompactum) (F1DBB2 whole entry): as the sequence (F1DBB2 whole entry F415Y) above, with Y415F counted along it

## PcIMPDH-A (IMPDH-A from Penicillium chrysogenum) (Penicillium rubens Wisconsin 54-1255)
[1]; other: PcIMPDH-A
  Km: 290 ± 60 µM
  kcat/Km: 2900 ± 300 M⁻¹ s⁻¹

## NC(=O)c1ccc[n+]([C@@H]2O[C@H](COP(=O)([O-])OP(=O)(O)OC[C@H]3O[C@@H](n4cnc5c(N)ncnc54)[C@H](O)[C@@H]3O)[C@@H](O)[C@H]2O)c1 [NAD^+, nicotinamide adenine dinucleotide]
[2]; read-out: KM (NAD^+), PbIMPDH-B
  Km: 790 ± 140 µM

## PcIMPDH-B (IMPDH-B from P. chrysogenum) (Penicillium rubens Wisconsin 54-1255)
[1]; other: PcIMPDH-B
  Km: 640 ± 130 µM
  kcat/Km: 11 ± 6 M⁻¹ s⁻¹

## AnImdA (IMPDH from Aspergillus nidulans) (Aspergillus nidulans FGSC A4)
[1]; other: AnImdA
  Km: 170 ± 70 µM
  kcat/Km: 4,400 ± 100 M^−1s^−1

## COc1c(C)c2c(c(O)c1C/C=C(\C)CCC(=O)O)C(=O)OC2 [MPA, mycophenolic acid]
[3]
  IC50: 0.026 to 0.06 µM
[4]
  increase of IMP concentrations in the presence of MPA: 10-35 fold
[2]
  IC50: 27 ± 9 µM
[5]
  IC50: 70 µM
[6]
  IC50: 25 ± 2 µM
[7]
  growth on minimal media with MPA: resistant
[8]
  IC50: 0.026 ± 0.002 µM
[9]
  IC50: 0.5 µM
[10]
  IC50: 0.16 ± 0.02 µM
[11]; PbIMPDH-A versus IMPDHs from the other filamentous fungi
  fold more resistant to MPA: 10 fold
[11]; read-out: IC50 (MPA), WT PbIMPDH-A, saturating IMP, half-saturating NAD^+, 25°C
  IC50: 0.43 ± 0.03 µM
[12]
  IC50: 0.06 ± 0.01 µM
[13]
  IC50: 0.036 ± 0.004 µM
[14]
  IC50: 0.026 ± 0.002 µM
[15]
  sensitivity towards MPA (growth of spore dilutions): more resistant to MPA than A. nidulans
